Source: ChEMBL document CHEMBL3259517, “Synthesis and evaluation of phosphorus containing, specific CDK9/CycT1 inhibitors” (J Med Chem, 2014)
Active and inactive are the calls of the source. The rule behind the calls is not given here.

Assays:
[1] = target: Tyrosine-protein kinase CSK (Homo sapiens) (UniProt P41240); assay: Inhibition of CSK (unknown origin) at 1 uM
[2] = target: Proto-oncogene tyrosine-protein kinase receptor Ret (Homo sapiens) (UniProt P07949); assay: Inhibition of RET (unknown origin) at 1 uM
[3] = target: Serine/threonine-protein kinase PAK 1 (Homo sapiens) (UniProt Q13153); assay: Inhibition of PAK1 (unknown origin) at 1 uM
[4] = target: T1, CDK9/cyclin T1 (Homo sapiens) (UniProt O60563+P50750); assay: Inhibition of CDK9/CycT1 (unknown origin) using TAMRA-Rbtide and ATP as substrate at 1 uM after 1 hr; type: protein-complex assay
[5] = target: Receptor-type tyrosine-protein kinase FLT3 (Homo sapiens) (UniProt P36888); assay: Inhibition of FLT3 (unknown origin) at 1 uM
[6] = target: T2, Cyclin-dependent kinase 2/cyclin E1 (Homo sapiens) (UniProt P24864+P24941); assay: Inhibition of CDK2/CycE (unknown origin) using FAM labeled peptide as substrate at 1 uM by IMAP FAM FP assay; type: protein-complex assay
In short: (§1)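 Run by contract partners as an IMAP fluorescence polarization assay. […] Enzyme amount was set to give 50% substrate turnover. Compounds were added in DMSO, IMAP binding solution added after the kinase step, then FP read.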

[7] = target: Vascular endothelial growth factor receptor 2 (Homo sapiens) (UniProt P35968); assay: Inhibition of VEGFR2 (unknown origin) at 1 uM
[8] = Cytotoxicity against human MT4 cells assessed as cell viability at 2500 nM after 7 days by MTT assay relative to control; type: cell-based; settings: read-out: Activity
In short: (§2)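 MT4 cells (2−3 × 10⁴/well) in RPMI1640 with 10% FCS, penicillin and streptomycin, exposed to compound at 2500 or 1250 nM for 7 days at 37 °C, 5% CO2. MTT added for 4 h, supernatant removed, formazan dissolved in DMSO, absorbance read at 540 nm. Viability expressed relative to untreated cells (100%).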

[9] = target: Serine/threonine-protein kinase mTOR (Homo sapiens) (UniProt P42345); assay: Inhibition of mTOR (unknown origin) at 1 uM
[10] = target: Rho-associated protein kinase 2 (Homo sapiens) (UniProt O75116); assay: Inhibition of ROCK2 (unknown origin) at 1 uM
[11] = target: Proto-oncogene tyrosine-protein kinase Src (Homo sapiens) (UniProt P12931); assay: Inhibition of SRC (unknown origin) at 1 uM
[12] = target: Tyrosine-protein kinase ABL1 (Homo sapiens) (UniProt P00519); assay: Inhibition of ABL (unknown origin) at 1 uM
[13] = target: Serine/threonine-protein kinase B-raf (Homo sapiens) (UniProt P15056); assay: Inhibition of bRAF (unknown origin) at 1 uM
[14] = target: T3, Cyclin-dependent kinase 4/cyclin D1 (Homo sapiens) (UniProt P11802+P24385); assay: Inhibition of CDK4/CycD1 (unknown origin) using FAM labeled peptide as substrate at 1 uM by IMAP FAM FP assay; type: protein-complex assay; in short: as §1
[15] = target: Hepatocyte growth factor receptor (Homo sapiens) (UniProt P08581); assay: Inhibition of cMET (unknown origin) at 1 uM
[16] = Cytotoxicity against human MT4 cells assessed as cell viability at 1250 nM after 7 days by MTT assay relative to control; type: cell-based; settings: read-out: Activity; in short: as §2
[17] = target: Serine/threonine-protein kinase pim-1 (Homo sapiens) (UniProt P11309); assay: Inhibition of PIM1 (unknown origin) at 1 uM
[18] = target: Serine/threonine-protein kinase PAK 4 (Homo sapiens) (UniProt O96013); assay: Inhibition of PAK4 (unknown origin) at 1 uM
[19] = target: T4, CDK9/cyclin T1 (Homo sapiens, UniProt P50750); assay: Inhibition of CDK9/CycT1 (unknown origin) using TAMRA-Rbtide and ATP as substrate after 1 hr; type: protein-complex assay
[20] = target: Fibroblast growth factor receptor 3 (Homo sapiens) (UniProt P22607); assay: Inhibition of FGFR3 (unknown origin) at 1 uM
[21] = target: T1, CDK9/cyclin T1 (Homo sapiens); assay: Competitive inhibition of CDK9/CycT1 (unknown origin) using ATP as substrate; type: protein-complex assay
In short: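 Kinase inhibition measured with inhibitor held constant at 260 nM across five ATP concentrations, printed as 1.33, 4, 12 (K_mATP), 36 and 108 […]. Ki taken from measured IC50 via the Cheng−Prusoff equation, with the IC50/Ki ratio compared across ATP levels.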

[22] = target: Angiopoietin-1 receptor (Homo sapiens) (UniProt Q02763); assay: Inhibition of TIE2 (unknown origin) at 1 uM
[23] = target: Protein kinase C alpha type (Homo sapiens) (UniProt P17252); assay: Inhibition of PKCalpha (unknown origin) at 1 uM
[24] = target: Serine/threonine-protein kinase Chk1 (Homo sapiens) (UniProt O14757); assay: Inhibition of CHK1 (unknown origin) at 1 uM
[25] = target: Interleukin-1 receptor-associated kinase 4 (Homo sapiens) (UniProt Q9NWZ3); assay: Inhibition of IRAK4 (unknown origin) at 1 uM
[26] = target: Insulin receptor (Homo sapiens) (UniProt P06213); assay: Inhibition of INSR (unknown origin) at 1 uM
[27] = target: High affinity nerve growth factor receptor (Homo sapiens) (UniProt P04629); assay: Inhibition of TrkA (unknown origin) at 1 uM
[28] = target: Epithelial discoidin domain-containing receptor 1 (Homo sapiens) (UniProt Q08345); assay: Inhibition of DDR1 (unknown origin) at 1 uM
[29] = target: Receptor tyrosine-protein kinase erbB-2 (Homo sapiens) (UniProt P04626); assay: Inhibition of ERBB2 (unknown origin) at 1 uM
[30] = system: Human immunodeficiency virus 1; assay: Antiviral activity against HIV1 HTLV-3B infected in human MT4 cells assessed as inhibition of virus proliferation by measuring host cell viability at 1250 nM relative to control; type: functional
In short: (§3)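 HIV-1 HTLV-IIIB (3400 TCID50/mL per well; titre set by virus yield assay) infected MT4 cells, 2−3 × 10⁴/well in RPMI1640 with 10% FCS, penicillin and streptomycin, cultured as for the 7-day viability assay (37 °C, 5% CO2). Test compounds were at 1250 nM and AZT control at 25 nM. Read-out was MTT (4 h, DMSO, A540), given relative to infected untreated cells (100%).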

[31] = target: RAC-alpha serine/threonine-protein kinase (Homo sapiens) (UniProt P31749); assay: Inhibition of AKT1 (unknown origin) at 1 uM
[32] = target: Inhibitor of nuclear factor kappa-B kinase subunit beta (Homo sapiens) (UniProt O14920); assay: Inhibition of IKKbeta (unknown origin) at 1 uM
[33] = target: Tyrosine-protein kinase receptor UFO (Homo sapiens) (UniProt P30530); assay: Inhibition of AXL (unknown origin) at 1 uM
[34] = target: Tyrosine-protein kinase JAK3 (Homo sapiens) (UniProt P52333); assay: Inhibition of JAK3 (unknown origin) at 1 uM
[35] = target: Tyrosine-protein kinase SYK (Homo sapiens) (UniProt P43405); assay: Inhibition of SYK (unknown origin) at 1 uM
[36] = target: Platelet-derived growth factor receptor beta (Homo sapiens) (UniProt P09619); assay: Inhibition of PDGFRb (unknown origin) at 1 uM
[37] = target: Mast/stem cell growth factor receptor Kit (Homo sapiens) (UniProt P10721); assay: Inhibition of cKIT (unknown origin) at 1 uM
[38] = target: T4, CDK9/cyclin T1; assay: Inhibition of CDK9/CycT1 (unknown origin); type: protein-complex assay
[39] = target: T4, CDK9/cyclin T1; assay: Inhibition of CDK9/CycT1 (unknown origin) expressed in HEK293 cells using GST-CTDII as substrate
[40] = system: Human immunodeficiency virus 1; assay: Antiviral activity against HIV1 HTLV-3B infected in human MT4 cells assessed as inhibition of virus proliferation by measuring host cell viability at 25 nM relative to control; type: functional; in short: as §3
[41] = target: Interleukin-1 receptor-associated kinase 3 (Homo sapiens) (UniProt Q9Y616); assay: Binding to IRAK3 (unknown origin) at 1 uM
[42] = target: T3, Cyclin-dependent kinase 4/cyclin D1 (Homo sapiens); assay: Inhibition of CDK4/CycD1 (unknown origin) using FAM labeled peptide as substrate at 10 uM by IMAP FAM FP assay; type: protein-complex assay; in short: as §1
[43] = target: T2, Cyclin-dependent kinase 2/cyclin E1 (Homo sapiens); assay: Inhibition of CDK2/CycE (unknown origin) using FAM labeled peptide as substrate at 10 uM by IMAP FAM FP assay; type: protein-complex assay; in short: as §1

T4 sequence (O60563 whole entry): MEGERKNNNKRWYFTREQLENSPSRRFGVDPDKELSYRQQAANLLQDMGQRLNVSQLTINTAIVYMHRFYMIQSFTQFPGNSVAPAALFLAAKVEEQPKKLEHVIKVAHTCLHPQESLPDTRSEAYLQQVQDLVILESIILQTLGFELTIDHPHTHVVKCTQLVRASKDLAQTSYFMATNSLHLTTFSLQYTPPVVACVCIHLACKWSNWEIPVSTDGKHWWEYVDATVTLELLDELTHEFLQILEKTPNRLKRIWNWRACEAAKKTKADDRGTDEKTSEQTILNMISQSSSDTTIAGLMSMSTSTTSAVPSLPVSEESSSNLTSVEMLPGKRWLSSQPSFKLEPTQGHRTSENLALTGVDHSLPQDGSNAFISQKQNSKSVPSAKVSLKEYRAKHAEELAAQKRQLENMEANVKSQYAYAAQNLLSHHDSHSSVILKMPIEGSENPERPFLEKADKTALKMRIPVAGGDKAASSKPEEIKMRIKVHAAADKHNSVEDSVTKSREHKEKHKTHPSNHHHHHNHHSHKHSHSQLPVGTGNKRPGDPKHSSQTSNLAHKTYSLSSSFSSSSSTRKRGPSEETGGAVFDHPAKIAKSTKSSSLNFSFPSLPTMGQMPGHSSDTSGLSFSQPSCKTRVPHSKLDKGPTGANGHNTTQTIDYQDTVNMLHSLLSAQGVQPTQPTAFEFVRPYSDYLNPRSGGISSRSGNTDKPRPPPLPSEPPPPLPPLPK
T4 sequence (P50750 whole entry): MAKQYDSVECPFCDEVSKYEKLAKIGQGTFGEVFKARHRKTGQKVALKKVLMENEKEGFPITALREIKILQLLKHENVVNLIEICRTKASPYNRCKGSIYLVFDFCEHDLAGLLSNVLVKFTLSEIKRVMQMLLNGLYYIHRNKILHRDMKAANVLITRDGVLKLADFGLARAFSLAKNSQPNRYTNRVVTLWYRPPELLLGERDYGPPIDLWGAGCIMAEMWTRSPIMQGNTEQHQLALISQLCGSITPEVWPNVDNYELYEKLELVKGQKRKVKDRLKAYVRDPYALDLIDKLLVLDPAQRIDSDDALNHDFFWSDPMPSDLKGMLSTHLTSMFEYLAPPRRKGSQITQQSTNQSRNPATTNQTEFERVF
Sequence of Inhibitor of nuclear factor kappa-B kinase subunit beta (Homo sapiens) (O14920 whole entry): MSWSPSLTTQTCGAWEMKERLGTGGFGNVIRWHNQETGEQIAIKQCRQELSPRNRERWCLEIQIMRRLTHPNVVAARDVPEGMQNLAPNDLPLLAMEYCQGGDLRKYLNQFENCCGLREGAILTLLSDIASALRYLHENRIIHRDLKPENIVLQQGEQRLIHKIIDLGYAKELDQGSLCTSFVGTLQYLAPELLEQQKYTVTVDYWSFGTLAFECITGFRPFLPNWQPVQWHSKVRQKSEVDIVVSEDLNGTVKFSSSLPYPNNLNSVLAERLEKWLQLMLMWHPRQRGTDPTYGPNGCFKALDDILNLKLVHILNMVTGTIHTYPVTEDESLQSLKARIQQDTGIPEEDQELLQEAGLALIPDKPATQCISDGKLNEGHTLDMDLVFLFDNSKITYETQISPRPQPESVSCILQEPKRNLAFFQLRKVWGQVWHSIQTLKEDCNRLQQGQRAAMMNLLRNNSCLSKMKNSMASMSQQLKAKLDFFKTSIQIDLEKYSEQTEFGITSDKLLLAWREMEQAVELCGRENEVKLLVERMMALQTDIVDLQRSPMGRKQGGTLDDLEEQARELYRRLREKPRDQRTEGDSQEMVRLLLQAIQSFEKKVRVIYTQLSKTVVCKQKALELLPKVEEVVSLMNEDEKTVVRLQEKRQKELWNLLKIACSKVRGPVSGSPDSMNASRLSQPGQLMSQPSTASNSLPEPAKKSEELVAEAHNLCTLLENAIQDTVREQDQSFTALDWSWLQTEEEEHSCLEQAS
Sequence of Vascular endothelial growth factor receptor 2 (Homo sapiens) (P35968 whole entry): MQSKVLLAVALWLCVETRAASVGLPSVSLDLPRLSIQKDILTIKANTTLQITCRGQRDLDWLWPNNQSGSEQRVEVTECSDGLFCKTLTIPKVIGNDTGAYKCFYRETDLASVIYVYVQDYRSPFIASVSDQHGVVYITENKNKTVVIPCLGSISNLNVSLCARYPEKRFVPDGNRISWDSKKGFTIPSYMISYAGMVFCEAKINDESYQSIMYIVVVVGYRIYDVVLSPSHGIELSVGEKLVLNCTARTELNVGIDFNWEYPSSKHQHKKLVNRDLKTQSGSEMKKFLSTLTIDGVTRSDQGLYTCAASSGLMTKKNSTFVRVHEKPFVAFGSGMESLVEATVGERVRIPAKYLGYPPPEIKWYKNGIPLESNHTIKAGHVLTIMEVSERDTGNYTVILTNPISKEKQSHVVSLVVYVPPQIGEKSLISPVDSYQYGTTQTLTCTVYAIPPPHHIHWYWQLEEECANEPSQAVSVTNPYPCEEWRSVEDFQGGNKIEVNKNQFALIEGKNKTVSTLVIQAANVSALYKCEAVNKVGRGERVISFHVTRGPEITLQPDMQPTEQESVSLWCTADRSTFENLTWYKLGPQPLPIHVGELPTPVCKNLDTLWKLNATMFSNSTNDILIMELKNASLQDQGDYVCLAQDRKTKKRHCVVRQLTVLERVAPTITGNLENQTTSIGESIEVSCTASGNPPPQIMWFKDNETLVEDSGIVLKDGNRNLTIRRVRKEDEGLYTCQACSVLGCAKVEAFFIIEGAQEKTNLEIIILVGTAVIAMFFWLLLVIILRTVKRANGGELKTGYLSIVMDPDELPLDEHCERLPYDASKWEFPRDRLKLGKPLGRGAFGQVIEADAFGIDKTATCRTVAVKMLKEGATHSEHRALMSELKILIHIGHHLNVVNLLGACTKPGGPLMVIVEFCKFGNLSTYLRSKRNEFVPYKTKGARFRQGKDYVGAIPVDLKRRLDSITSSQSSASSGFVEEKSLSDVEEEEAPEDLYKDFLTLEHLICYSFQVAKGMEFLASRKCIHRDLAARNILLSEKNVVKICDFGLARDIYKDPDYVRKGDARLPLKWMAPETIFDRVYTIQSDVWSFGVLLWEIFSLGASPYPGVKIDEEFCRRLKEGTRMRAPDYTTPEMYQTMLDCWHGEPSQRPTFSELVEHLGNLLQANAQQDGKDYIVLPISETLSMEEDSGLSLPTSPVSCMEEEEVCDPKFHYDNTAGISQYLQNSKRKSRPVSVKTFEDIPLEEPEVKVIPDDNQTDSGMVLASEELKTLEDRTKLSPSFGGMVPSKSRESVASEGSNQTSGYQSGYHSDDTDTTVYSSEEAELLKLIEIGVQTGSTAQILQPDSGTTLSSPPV
Sequence of Serine/threonine-protein kinase PAK 1 (Homo sapiens) (Q13153 whole entry): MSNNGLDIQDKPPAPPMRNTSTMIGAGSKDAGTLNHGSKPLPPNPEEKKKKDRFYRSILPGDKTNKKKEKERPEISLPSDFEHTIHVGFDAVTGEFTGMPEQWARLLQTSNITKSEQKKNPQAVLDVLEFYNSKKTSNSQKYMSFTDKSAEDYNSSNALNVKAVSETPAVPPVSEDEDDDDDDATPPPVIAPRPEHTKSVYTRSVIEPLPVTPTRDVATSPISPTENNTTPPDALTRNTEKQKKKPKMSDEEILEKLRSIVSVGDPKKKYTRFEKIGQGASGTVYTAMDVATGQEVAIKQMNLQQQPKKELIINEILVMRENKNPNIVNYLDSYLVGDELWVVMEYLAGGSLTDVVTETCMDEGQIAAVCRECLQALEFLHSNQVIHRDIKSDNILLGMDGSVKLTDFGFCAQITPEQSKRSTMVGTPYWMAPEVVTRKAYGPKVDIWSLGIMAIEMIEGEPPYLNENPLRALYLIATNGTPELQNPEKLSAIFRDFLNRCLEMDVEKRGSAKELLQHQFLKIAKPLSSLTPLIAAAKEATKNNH
Sequence of Serine/threonine-protein kinase pim-1 (Homo sapiens) (P11309 whole entry, looked up): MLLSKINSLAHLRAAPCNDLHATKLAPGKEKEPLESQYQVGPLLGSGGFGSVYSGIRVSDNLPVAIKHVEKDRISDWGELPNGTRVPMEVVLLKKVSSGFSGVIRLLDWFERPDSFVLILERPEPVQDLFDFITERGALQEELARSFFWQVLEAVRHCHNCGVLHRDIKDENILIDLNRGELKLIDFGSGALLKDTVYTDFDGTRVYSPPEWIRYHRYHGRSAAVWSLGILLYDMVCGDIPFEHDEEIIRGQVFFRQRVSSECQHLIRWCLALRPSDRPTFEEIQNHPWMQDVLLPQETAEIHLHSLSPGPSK

CCCP(=O)(Cc1cccc(Nc2cc(-c3ccccc3OC)ncn2)c1)OCC (stereo unspecified)
inhibition [1]: 14% | inhibition [2]: 16% | inhibition [3]: 10% | inhibition [4]: 95% | inhibition [5]: 6% | inhibition [6]: 23% | inhibition [7]: 6% | viability at 168 h, 2.5 µM [8]: 81% | inhibition [9]: 9% | inhibition [10]: 7% | inhibition [11]: 4% | inhibition [12]: 9% | inhibition [13]: 5% | inhibition [14]: 14% | inhibition [15]: 6% | viability at 168 h, 1.25 µM [16]: 66% | inhibition [17]: -2% | inhibition [18]: 19% | IC50 [19]: 296 nM | inhibition [20]: 1% | competitive inhibition (qualitative) [21]: Active | inhibition [22]: 5% | inhibition [23]: 9% | inhibition [24]: 14% | inhibition [25]: 9% | inhibition [26]: 2% | inhibition [27]: -1% | inhibition [28]: 7% | inhibition [29]: 5% | Host cell viability relative to infected untreated cells [30]: 131% | inhibition [31]: -1% | inhibition [32]: 7% | inhibition [33]: 7% | inhibition [34]: 0% | inhibition [35]: -1% | inhibition [36]: 2% | inhibition [37]: 16%

CCOP(=O)(CC)Cc1cccc(Nc2cc(-c3ccccc3OC)ncn2)c1 (stereo unspecified)
inhibition [1]: 24% | inhibition [2]: 34% | inhibition [3]: 20% | inhibition [4]: 98% | inhibition [5]: 12% | inhibition [6]: 36% | inhibition [7]: 11% | viability at 168 h, 2.5 µM [8]: 94% | inhibition [9]: 3% | inhibition [10]: 14% | inhibition [11]: 18% | inhibition [12]: 20% | inhibition [13]: 0% | inhibition [14]: 24% | inhibition [15]: 22% | viability at 168 h, 1.25 µM [16]: 94% | inhibition [17]: 8% | inhibition [18]: 25% | IC50 [19]: 197 nM | inhibition [20]: 8% | competitive inhibition (qualitative) [21]: Active | inhibition [22]: 10% | inhibition [23]: 8% | inhibition [24]: 12% | inhibition [25]: 16% | inhibition [26]: 12% | inhibition [27]: 8% | inhibition [28]: 13% | inhibition [29]: 11% | Host cell viability relative to infected untreated cells [30]: 105% | inhibition [31]: 11% | inhibition [32]: 15% | inhibition [33]: 21% | inhibition [34]: 9% | inhibition [35]: 8% | inhibition [36]: 18% | inhibition [37]: 28%

CCOP(=O)(CC)Cc1cccc(Nc2cc(-c3cccc(N)c3)ncn2)c1 (stereo unspecified)
inhibition [4]: 96% | inhibition [6]: 18% | inhibition [14]: 22% | IC50 [19]: 327 nM

COc1ccccc1-c1cc(Nc2cccc(NS(N)(=O)=O)c2)ncn1
IC50 [38]: 170 nM

CCCOc1ccccc1-c1cc(Nc2cccc(CP(=O)(CCC)OCC)c2)ncn1 (stereo unspecified)
IC50 [19]: 248 nM | competitive inhibition (qualitative) [21]: Active

COc1ccccc1-c1cc(Nc2ccc(C)c(NS(C)(=O)=O)c2)ncn1
IC50 [39]: 30 nM

Cc1cn([C@H]2C[C@H](N=[N+]=[N-])[C@@H](CO)O2)c(=O)[nH]c1=O [ZIDOVUDINE]
Activity [40]: 132%

CCCP(=O)(O)Cc1cccc(Nc2cc(-c3ccccc3OCc3ccccc3)ncn2)c1
viability at 168 h, 2.5 µM [8]: 141% | viability at 168 h, 1.25 µM [16]: 158% | IC50 [19]: 142 nM | residual activity [41]: 18% | Host cell viability relative to infected untreated cells [30]: 141%

COc1ccccc1-c1cc(Nc2cccc(S(N)(=O)=O)c2)ncn1
IC50 [39]: 52 nM

CCCP(=O)(O)Cc1cccc(Nc2cc(-c3ccccc3OC)ncn2)c1
IC50 [19]: 261 nM | competitive inhibition (qualitative) [21]: Active

CCCP(=O)(Cc1cccc(Nc2cc(-c3ccccc3OCC)ncn2)c1)OCC (stereo unspecified)
IC50 [19]: 254 nM | competitive inhibition (qualitative) [21]: Active

COc1ccccc1-c1cc(Nc2cccc(P(=O)(O)O)c2)ncn1
inhibition [42]: 40% | viability at 168 h, 2.5 µM [8]: 90% | inhibition [43]: 56% | viability at 168 h, 1.25 µM [16]: 90% | IC50 [19]: 429 nM | competitive inhibition (qualitative) [21]: Active | Host cell viability relative to infected untreated cells [30]: 130%

Cc1ccc(Nc2cc(-c3cccc(N)c3)ncn2)cc1NS(C)(=O)=O
IC50 [38]: 129 nM
